According to ChEMBL document CHEMBL4219240, “Syntheses and structure-activity relationships on antibacterial and anti-ulcerative colitis properties of quaternary 13-substituted palmatines and 8-oxo-13-substituted dihydropalmatines” (Bioorg Med Chem, 2018):
In brackets after ≈: the same amount, converted by molar mass.

What was measured:
[1] = system: IEC-6; test: Induction of XBP1 promoter DNA activation in rat IEC-6 cells at 10 uM after 48 hrs by dual luciferase reporter gene assay relative to control; format: cell-based
[2] = system: Escherichia coli; test: Antibacterial activity against clinical isolate of Escherichia coli after 24 hrs by twofold microdilution broth method; format: functional
Method in brief: (§1)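 Clinical isolates grown in Mueller-Hinton broth at 37 °C; inoculum diluted in MHB to 10^6 CFU. Compounds from 20,000 µg/ml DMSO stocks, twofold serial dilution across ten wells, with medium-only and organism-only controls. Incubated 24 h in ambient air. MIC taken as the lowest concentration with no visible growth by eye. Three replicates.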

[3] = system: Staphylococcus aureus; test: Antibacterial activity against clinical isolate of Staphylococcus aureus after 24 hrs by twofold microdilution broth method; format: functional; method in brief: as §1
[4] = Cytotoxicity against rat IEC-6 cells assessed as cell survival at 10 uM after 72 hrs by MTT assay relative to control; format: cell-based; settings: read-out: Survival
Method in brief: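 IEC-6 intestinal epithelial cells were exposed to each compound at a fixed 10 µM for 72 h alongside an untreated blank control. Viability was read by MTT reduction and expressed as survival rate (SR). Compounds with SR between 70% and 100% were classed as noncytotoxic or hypocytotoxic.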

[5] = system: Candida albicans; test: Antifungal activity against Candida albicans CMCC (F) 98001 after 24 hrs by twofold microdilution broth method; format: functional; settings: CMCC (F) 98001, 24 h
Method in brief: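 Strain CMCC(F) 98001 grown in Sabouraud dextrose broth at 25 °C; inoculum diluted in SDB to 10^6 CFU. Compounds from 20,000 µg/ml DMSO stocks, twofold serial dilution across ten wells, with medium-only and organism-only controls. Incubated 24 h. MIC read by eye as the lowest concentration with no visible growth. Three replicates.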

[6] = Induction of XBP1 promoter DNA activation in rat IEC-6 cells after 48 hrs by dual luciferase reporter gene assay; format: cell-based; settings: IEC-6, 48 h

SMILES | fold change (FC) [1] | MIC [2] | MIC [3] | viability at 72 h, 10 µM [4] | MIC [5] | EC50 [6]
CCCCCNC(=O)c1c2n(c(=O)c3c(OC)c(OC)ccc13)CCc1cc(OC)c(OC)cc1-2 | 1.21 | > 250 µg/mL | > 250 µg/mL | 70 to 100% | > 250 µg/mL | 1000 nM
COc1cc2c(cc1OC)-c1c(C(C)=O)c3ccc(OC)c(OC)c3c[n+]1CC2.[Cl-] | – | > 250 µg/mL | > 250 µg/mL | 70 to 100% | > 250 µg/mL | –
CCOC(=O)CCCc1c2[n+](cc3c(OC)c(OC)ccc13)CCc1cc(OC)c(OC)cc1-2.[Cl-] | – | > 250 µg/mL | 125 µg/mL | 70 to 100% | > 250 µg/mL | –
CCCCCCCNCc1c2n(c(=O)c3c(OC)c(OC)ccc13)CCc1cc(OC)c(OC)cc1-2 | – | > 250 µg/mL | 125 µg/mL (≈ 253 µM) | 70 to 100% | > 250 µg/mL | –
CCOC(=O)Cc1c2[n+](cc3c(OC)c(OC)ccc13)CCc1cc(OC)c(OC)cc1-2.[Cl-] | – | > 250 µg/mL | 250 µg/mL | 70 to 100% | > 250 µg/mL | –
CCC(=O)c1c2[n+](cc3c(OC)c(OC)ccc13)CCc1cc(OC)c(OC)cc1-2.[Cl-] | 1.01 | > 250 µg/mL | > 250 µg/mL | 70 to 100% | > 250 µg/mL | 301 nM
CCOC(=O)CCCCCc1c2[n+](cc3c(OC)c(OC)ccc13)CCc1cc(OC)c(OC)cc1-2.[Cl-] | – | > 250 µg/mL | 62.5 µg/mL | 70 to 100% | > 250 µg/mL | –
CCCCCC(=O)c1c2[n+](cc3c(OC)c(OC)ccc13)CCc1cc(OC)c(OC)cc1-2.[Cl-] | – | 250 µg/mL | 62.5 µg/mL | 70 to 100% | > 250 µg/mL | –
COc1cc2c(cc1OC)-c1c(C=O)c3ccc(OC)c(O)c3c(=O)n1CC2 | – | > 250 µg/mL | > 250 µg/mL | 70 to 100% | > 250 µg/mL | –
CCCCCCNCc1c2n(c(=O)c3c(OC)c(OC)ccc13)CCc1cc(OC)c(OC)cc1-2 | – | > 250 µg/mL | 250 µg/mL (≈ 520 µM) | 70 to 100% | > 250 µg/mL | –
COc1cc2c(cc1OC)-c1c(C(=O)NCc3ccccc3)c3ccc(OC)c(OC)c3c(=O)n1CC2 | 1.2 | > 250 µg/mL | > 250 µg/mL | 70 to 100% | > 250 µg/mL | 834 nM
CCCC(=O)c1c2[n+](cc3c(OC)c(OC)ccc13)CCc1cc(OC)c(OC)cc1-2.[Cl-] | 1.59 | > 250 µg/mL | 250 µg/mL | 70 to 100% | > 250 µg/mL | 338 nM
CCOC(=O)CCCCCCc1c2[n+](cc3c(OC)c(OC)ccc13)CCc1cc(OC)c(OC)cc1-2.[Cl-] | – | > 250 µg/mL | 15.6 µg/mL | 70 to 100% | 125 µg/mL | –
CCOC(=O)CCCCCCCc1c2[n+](cc3c(OC)c(OC)ccc13)CCc1cc(OC)c(OC)cc1-2.[Cl-] | – | 250 µg/mL | 7.81 µg/mL | 70 to 100% | 62.5 µg/mL | –
CCCCCCCCNCc1c2n(c(=O)c3c(OC)c(OC)ccc13)CCc1cc(OC)c(OC)cc1-2 | – | > 250 µg/mL | 31.2 µg/mL (≈ 61.4 µM) | 70 to 100% | 250 µg/mL (≈ 491 µM) | –
CCOC(=O)CCCCc1c2[n+](cc3c(OC)c(OC)ccc13)CCc1cc(OC)c(OC)cc1-2.[Cl-] | – | > 250 µg/mL | 125 µg/mL | 70 to 100% | > 250 µg/mL | –
C[C@H]1COc2c(N3CCN(C)CC3)c(F)cc3c(=O)c(C(=O)O)cn1c23.C[C@H]1COc2c(N3CCN(C)CC3)c(F)cc3c(=O)c(C(=O)O)cn1c23.O [LEVOFLOXACIN] | – | < 1.95 µg/mL | < 1.95 µg/mL | – | > 250 µg/mL | –
COc1cc2c(cc1OC)-c1cc3ccc(OC)c(OC)c3c(=O)n1CC2 | – | > 250 µg/mL | > 250 µg/mL | 70 to 100% | > 250 µg/mL | –
CCCNCc1c2n(c(=O)c3c(OC)c(OC)ccc13)CCc1cc(OC)c(OC)cc1-2 | – | > 250 µg/mL | > 250 µg/mL | 70 to 100% | > 250 µg/mL | –
COc1cc2c(cc1OC)-c1c(C(=O)NC3CC3)c3ccc(OC)c(OC)c3c(=O)n1CC2 | 1.36 | > 250 µg/mL | > 250 µg/mL | 70 to 100% | > 250 µg/mL | 1000 nM
COc1cc2c(cc1OC)-c1c(C(=O)O)c3ccc(OC)c(OC)c3c(=O)n1CC2 | – | > 250 µg/mL | > 250 µg/mL | 70 to 100% | > 250 µg/mL | –
CCCNC(=O)c1c2n(c(=O)c3c(OC)c(OC)ccc13)CCc1cc(OC)c(OC)cc1-2 | – | > 250 µg/mL | > 250 µg/mL | 70 to 100% | > 250 µg/mL | –
CCOC(=O)c1c2[n+](cc3c(OC)c(OC)ccc13)CCc1cc(OC)c(OC)cc1-2.[Cl-] | – | > 250 µg/mL | > 250 µg/mL | 70 to 100% | > 250 µg/mL | –
CCCCNCc1c2n(c(=O)c3c(OC)c(OC)ccc13)CCc1cc(OC)c(OC)cc1-2 | – | > 250 µg/mL | > 250 µg/mL | 70 to 100% | > 250 µg/mL | –
CCCCNC(=O)c1c2n(c(=O)c3c(OC)c(OC)ccc13)CCc1cc(OC)c(OC)cc1-2 | – | > 250 µg/mL | > 250 µg/mL | 70 to 100% | > 250 µg/mL | –
COc1cc2c(cc1OC)-c1cc3ccc(OC)c(OC)c3c[n+]1CC2.[Cl-] [PALMATINE CHLORIDE] | – | > 250 µg/mL | 250 µg/mL | 70 to 100% | > 250 µg/mL | –
CCCCCCCCCNCc1c2n(c(=O)c3c(OC)c(OC)ccc13)CCc1cc(OC)c(OC)cc1-2 | – | > 250 µg/mL | 15.6 µg/mL (≈ 29.9 µM) | 70 to 100% | 62.5 µg/mL (≈ 120 µM) | –
CCCCC(=O)c1c2[n+](cc3c(OC)c(OC)ccc13)CCc1cc(OC)c(OC)cc1-2.[Cl-] | 1.29 | > 250 µg/mL | 125 µg/mL | 70 to 100% | > 250 µg/mL | 340 nM
CCCCCNCc1c2n(c(=O)c3c(OC)c(OC)ccc13)CCc1cc(OC)c(OC)cc1-2 | – | > 250 µg/mL | > 250 µg/mL | 70 to 100% | > 250 µg/mL | –
